The list is not random: actives were taken first. Their share in the collection is about 2%.
M18AAP inhibitor: blocks P. falciparum M18 aspartyl aminopeptidase. hit rate 1.2% among 290,000. recombinant PfM18AAP, H-Glu-NHMec fluorogenic cleavage. inhibition, % at 7.35 µM;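 active means inhibition above the campaign mean inhibition over all tested compounds plus 3 SD, cut at about 28% in these data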;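 further: 0% = plate median of test compound wells and 100% = 2 mM ZnCl2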
RBBP9 inh: blocks human serine hydrolase RBBP9. O75884. recombinant RBBP9, FP-Rh probe fluorescence polarization. inhibition, % at 7.94 µM. hit rate 0.2% among 220,000;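 active means inhibition above the campaign mean of all tested compounds plus 3 SD, cut at about 14% in these data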;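 further: plate controls were DMSO wells with RBBP9 for no effect and wells lacking RBBP9 protein for full effect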
Target sequence (O75884 whole entry, looked up): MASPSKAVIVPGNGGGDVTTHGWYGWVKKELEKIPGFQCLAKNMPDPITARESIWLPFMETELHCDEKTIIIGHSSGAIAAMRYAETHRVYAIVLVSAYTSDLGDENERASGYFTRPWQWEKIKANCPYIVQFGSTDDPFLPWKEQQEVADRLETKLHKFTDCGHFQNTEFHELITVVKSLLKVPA
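system = RBBP9 protein | input = RBBP9 at 2.5 µM in dispensed solution, before mixing | measured by = fluorescence polarization (mP), excitation 525 nm, emission 598 nm | incubation = enzyme-compound preincubation 30 min, then probe labeling 45 min, 25 °C | buffer or medium = Tris-NaCl-Pluronic buffer, pH 8.0 | compound = single dose 7.94 µM | also added = FP-Rh probe, 375 nM dispensing solution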
zVAD death inh: blocks zVAD induced death of L929 cells; L929 zVAD necroptosis rescue, ATP luminescence, 24 h; with zVAD 60 µM; viability rescue, % at 10 µM; hit rate 0.38% among 220,000;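 active means activation, scaled between plate controls, above about 75%, limit read from the data; inactive means activation under that limit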;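 further: 0% = zVAD with DMSO and 100% = DMSO alone without zVAD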
Tb hexokinase: blocks Trypanosoma brucei hexokinase 1 activity | recombinant TbHK1, G6PDH-coupled NADH A340 | inhibition, % at 10 µM | hit rate 0.11% among 220,000;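 active means inhibition of 50% or more in the single-dose primary screen; inactive means inhibition below 50%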
Lipid droplet: hepatic lipid droplet formation modulation. AML12 mouse hepatocytes, oleate lipid droplets, BODIPY imaging. hit rate 0.4% among 240,000. AID 1656. inhibition, % at 6.5 µM;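 active means lipid droplet intensity inhibited by at least 50%, with more than 500 cells counted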
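System: AML12 hepatocytes (mouse). Probe or stimulus: oleic acid at 100 µM to induce lipid droplet formation. Times: overnight treatment with compound plus oleate. Detection: Image-based BODIPY and DAPI two-channel analysis. Evaluation: percent inhibition of filter-corrected integrated lipid droplet intensity per well.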
TNF necrop inh: blocks TNF-alpha induced death of Jurkat FADD-/- cells; Jurkat FADD-/- TNF necroptosis rescue, ATP luminescence, 24 h; 0 = TNF only, 100 = no-TNF cells; activation (protection from cell death), % at 10 µM; hit rate 0.068% among 220,000; AID 463075;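 active means activation, meaning protection from cell death, of at least 50% relative to plate controls; inactive means activation below 50%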;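 further: necroptosis triggered by 40 ng/mL TNF-alpha added together with compound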
Lipid drop inh: hepatic lipid droplet formation inhibition, confirmed. AID 463183. shares compounds with Lipid droplet. inhibition, % at 5.2 µM. AML12 mouse hepatocytes, BODIPY lipid droplet imaging; droplets induced with 100 µM oleic acid. hit rate 65% among 870;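 active means inhibition of lipid droplet metric at least 50%, with more than 300 cells in each of four replicates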;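 further: plate controls were DMSO with oleic acid for no effect and 5 µM Triacsin-C for full effect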
AML12 cytotox: toxic to AML12 mouse hepatocytes in counter-screen; shares compounds with Lipid droplet; DAPI nuclear morphology cytotoxicity imaging; active compounds read high; cells fed 100 µM oleate overnight; z-score at 5 µM; hit rate 3% among 870; in the data active means z-score above about 6.3;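 further: compound exposure lasted overnight at 37 °C before fixation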
AML12 tox ATP: AML12 hepatocyte cytotoxicity, confirmed | shares compounds with Lipid droplet | AML12 mouse hepatocyte viability, ATP luminescence; cells loaded with 100 µM oleic acid | cytotoxicity, % at 50 µM | 530 tested, under 10 active | AID 463219;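 active means cytotoxicity above 50% in each of four replicates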;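 further: compound exposure lasted overnight at 37 °C before the ATP read; 0% = DMSO-treated cells and 100% = wells with no cells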
The depositor's hits bear a star; / = not tested or not shown.

SMILES	M18AAP inhibitor	RBBP9 inh	zVAD death inh	Tb hexokinase	Lipid droplet	TNF necrop inh	Lipid drop inh	AML12 cytotox	AML12 tox ATP
Cc1ccc(-n2nc3c(=O)n(C(C)C(=O)NCCC4=CCCCC4)nc(C)c3c2C)cc1 (stereo unspecified)	-5.3	/	/	/	58.3*	/	83.1*	-1.51	17.5
Cc1c(C(=O)NC(=S)Nc2ccc(N3CCOCC3)cc2)cccc1[N+](=O)[O-]	2.9	0.3	3.0	7.5	-2.2	1.0	/	/	/
CCC(C(=O)NCCc1ccccc1OC)n1nc(C)c2c(C)n(-c3ccccc3)nc2c1=O (stereo unspecified)	4.3	/	/	/	57.3*	/	82.3*	-0.723	13.8
COc1cc(/C=N/Nc2nn3cnnc3c3ccccc23)ccc1O	4.9	0.6	0.7	-19.4	/	-6.7	/	/	/
COc1ccc(C2CC(c3ccccc3)=NN2C(=O)COC(=O)C2CC2)cc1 (stereo unspecified)	3.6	-9.8	0.6	-3.4	15.7	4.1	/	/	/
CCOc1ccc(CCNC(=O)CSc2cc(=O)n(C)c3cc(Cl)ccc23)cc1OCC	-0.4	-8.3	0.9	-3.7	77.9*	2.1	77.8*	-0.282	-1.3
CN(C)S(=O)(=O)c1ccc(-c2csc(N/N=C/c3ccc(O)cc3)n2)cc1	10.7	2.8	34.6	-13.1	19.2	-12.0	/	/	/
N/C(=N/O)c1nc(N2CCCC2)nc(N(c2ccccc2)c2ccccc2)n1	4.7	-5.0	-0.6	-0.2	64.9*	-2.5	107.1*	-0.903	7.9
CCOc1cc2c(cc1OCC)C(c1ccccc1OC)OC(=O)C2 (stereo unspecified)	-2.2	-6.2	/	2.2	51.1*	-0.2	78.8*	-0.962	2.8
CC(=O)C1C(c2ccc(Cl)cc2)c2c(noc2C)CC1(C)O (stereo unspecified)	-1.1	-9.1	-0.2	3.3	2.9	-1.0	/	/	/
CCOc1ccc(CCNC(=O)CS(=O)Cc2nc(-c3ccc(OC)c(OC)c3)oc2C)cc1OCC (stereo unspecified)	-2.0	/	/	/	57.8*	/	73.6*	-0.341	17.2
N/C(=N/O)c1nc(N2CCCCC2)nc(N2CCCCC2)n1	-7.9	-8.2	-0.4	3.6	7.7	-2.2	/	/	/
Cc1ccccc1-n1cnc2c(sc3nc(N4CCOCC4)c4c(c32)CCCC4)c1=O	-18.9	4.1	-0.2	-47.4	10.2	-0.8	/	/	/
COc1ccc(CCNC(=O)[C@H](C)N2C(=O)N3CCc4c([nH]c5ccccc45)[C@@]3(C)C2=O)cc1OC	-4.0	/	/	/	86.6*	/	102.3*	-1.57	20.2
COc1ccc(CCNC(=O)c2ccc(CNc3nc(=S)[nH]c4ccccc34)cc2)cc1OC	-0.5	-8.0	2.2	-9.9	51.8*	-1.1	101.3*	-0.263	13.8
COc1cc(C(=S)N2CCOCC2)cc(OC)c1OC(=O)c1ccccc1[N+](=O)[O-]	0.5	/	/	/	56.4*	/	29.6	-0.226	/
CC(C)(C)c1ccc(CCC2OCC(C[N+]3(C)CCOCC3)O2)cc1 (stereo unspecified)	-16.5	-7.4	0.3	7.3	18.0	-1.5	/	/	/
COc1cc(C(=O)NNC2=NC(C)(C)Cc3cc(C)c(C)cc32)cc(OC)c1OC	-1.7	-1.3	1.7	-16.3	-1.0	2.0	/	/	/
CCn1cc([N+](=O)[O-])c(C(=O)N2N=C(c3ccc4ccccc4c3)CC2c2cc(Br)ccc2O)n1 (stereo unspecified)	1.0	-49.0	0.8	-14.0	89.4*	-10.4	77.2*	-1.47	11.0
COc1cccc(C(=O)N2CCN(Cc3ccccc3Br)CC2)c1	-1.3	/	/	/	/	/	/	/	/
COc1ccc(-c2nc3c(-c4ccc(Cl)cc4)cnn3cc2C)cc1F	-11.6	-14.4	0.8	-13.5	-1.6	11.2	/	/	/
O=C(NCCc1cccnc1)c1cc(COc2ccc(F)cc2F)on1	-15.1	/	/	/	95.1*	/	35.5	-0.622	/
O=S1(=O)N=C(Oc2cccc3ccccc23)c2ccccc21	8.4	-9.8	1.2	-0.5	65.8*	-3.0	22.8	-0.318	/
CCOc1ccccc1N=Nc1c(C)[nH]n(-c2ccccc2)c1=O	-3.1	/	/	/	75.9*	/	12.8	0.31	/
COc1ccc(N=Nc2nc(-c3ccccc3)c(-c3ccccc3)[nH]2)cc1	-7.7	-39.9	7.7	3.7	99.8*	4.3	107.9*	1.01	-10.1

Screens deposited in PubChem BioAssay by several laboratories.
